experiment: Toxicity liver stage against HepG2, at 10uM; type: cell-based; parameters: test concentration 10 uM, cell line HepG2-A16-CD81EGFP; details: human, HepG2-A16-CD81EGFP cells; read-out: INHIBITION
Outline: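 Uninfected HepG2-A16-CD81EGFP cells, 3 × 10^3 per well, 1536-well, plated on prespotted compound at 10 μM final, parasite-free screening media added to match infected plates; puromycin 10 μM positive, DMSO 0.5% negative; run in parallel with 48 h PbLuc assay at 37 °C, 5% CO2; viability by CellTiter-Glo luminescence, normalized to controls.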

Row | SMILES | cytotoxicity at 10 µM
1 | CCCc1nnc([C@H]2CCN(Cc3ncc[nH]3)C2)o1 | -1.63%
2 | COCCCN(Cc1cc(O)nc2ccccc12)C(=O)NC(C)C | 0.829%
3 | Cc1cc(C)n(Cc2ccc(-c3noc(C(=O)NCCCO)n3)cc2)n1 | -1.49%
4 | CNC(=O)[C@@H]1COC[C@H]2CN(C(=O)c3cccc(OC)c3)C[C@H]21 | 12.2%
5 | CN1C(=O)CCC12CCCN(C(=O)c1ccoc1)C2 (stereo unspecified) | 2.65%
6 | COC[C@]12COC[C@H]1CN(S(=O)(=O)c1cccnc1)C2 | -0.975%
7 | COc1cccc(CN2CCCCCC2c2cccs2)c1O (stereo unspecified) | 11.4%
8 | Cc1ccccc1OCn1ccc(C(=O)NCCN2CCOCC2)n1 | 8.02%
9 | O=C(COc1ccc2c(c1)CCC2)NCc1ccco1 | 2.98%
10 | CCCn1nnc(NCc2ccc(-c3ccc(Br)cc3)o2)n1 | -4.11%
11 | CS(=O)(=O)N1CCN(C(=O)c2cc(-c3cccs3)cs2)CC1 | 1.8%
12 | Cc1cc(C(F)(F)F)nn1CC(C)C(=O)Nc1ccncc1 (stereo unspecified) | -2.13%
13 | O=C(O)c1ccccc1-c1ccc(CN2CCC(CO)C2)cn1 (stereo unspecified) | -1.79%
14 | CS(=O)(=O)N1CCC(Cc2cnc(Br)cn2)CC1 | 13.4%
15 | O=C(CC1CCN(CCc2ccccc2)CC1)N1CCCOCC1 | -2.38%
16 | COc1ccc(-c2nc(CCNCc3ccncc3)co2)cc1 | -6.11%
17 | CC(=O)Nc1cc(F)c(S(=O)(=O)N(C)CC2CCC2)c(F)c1 | -54.4%
18 | CC(OCC1CC1)C(=O)N1CCCN(c2nc3ccccc3[nH]2)CC1 (stereo unspecified) | -0.657%
19 | N#Cc1cccc(S(=O)(=O)NC(=O)C2CC(c3ccccc3)=NO2)c1 (stereo unspecified) | 1.85%
20 | CC(C)OCCN1CCC(Nc2nccnc2C#N)CC1 | 2.72%
21 | COC(=O)c1ccc(Cn2cccc(C(F)(F)F)c2=O)c(OC)c1 | 8.55%
22 | CCOc1ccc(CNC2CCCN(c3cccnn3)C2)cc1OC (stereo unspecified) | -3.92%
23 | CCN(C)S(=O)(=O)c1ccc(Cl)cc1C#N | -36.9%

Row | SMILES | cytotoxicity at 10 µM
24 | O=C1CC(N(C(=O)c2ccc(-n3cccc3)cc2)C2CC2)C(=O)N1 (stereo unspecified) | -1.67%
25 | CC(CNC(=O)N1CCN(Cc2ccon2)CC1)Cc1cccs1 (stereo unspecified) | -1.26%
26 | CCOC(C)c1noc(CN2CCN(Cc3ccno3)CC2)n1 (stereo unspecified) | 7.24%
27 | Cc1nnc(CN(C)S(=O)(=O)c2ccc(Br)cc2Cl)n1C | 12.6%
28 | COc1cccc(OCC(=O)N(C)c2cccnc2N(C)C)c1 | 0.102%
29 | CN(C)Cc1ccc(N2CCN(CCOCC(F)(F)F)CC2)nc1 | 1.25%
30 | CN(Cc1ccncc1)c1cncc(Br)c1 | 2.71%
31 | Cc1cc(C(=O)NCC(=O)N2CCOCC2)nn1C(C)(C)C | -3.44%
32 | CC(Sc1nnc(C2CC2)n1CC(N)=O)c1ccc(Cl)cc1 (stereo unspecified) | 7.72%
33 | CCC(=O)NCC(=O)NCc1cc(Br)ccc1OC(F)F | 17.5%
34 | Cc1nn(C)c(C)c1NC(=O)CN1CCc2c(nc(C3CC3)n2C)C1 | -5.31%
35 | CCOc1nnc(CN(C)C2CCCN(c3cccnn3)C2)s1 (stereo unspecified) | -17.3%
36 | CO[C@@H]1CO[C@@]2(CCCN(C(=O)N3CCCC3)C2)C1 | -98.6%
37 | COC[C@@H]1CCC[C@@]12CN(C(=O)C1CCOCC1)CCO2 | -111%
38 | COCC1CN(C(=O)Cc2ccc(F)cc2)Cc2ccnn2C1 (stereo unspecified) | -73.9%
39 | Cn1cccc1C(=O)N1CCC2(CC1)CN(c1ccccc1)C(=O)CO2 | -79.1%
40 | CN(C)[C@@H]1CCN(C(=O)c2ccccn2)[C@H]1Cc1ccncc1 | -63.6%
41 | COc1cccc(C(=O)N2CCOC3(CCCN(C(C)=O)C3)C2)c1 (stereo unspecified) | -68.6%
42 | O=C(c1cnccn1)N1CCc2ncnc(C3CCOC3)c2CC1 (stereo unspecified) | -81.9%
43 | O=C(NCC1CC1)c1c2c(N3CCCC3)ncnc2n2ccccc12 | -61.1%
44 | CCOCC1CC2(CCN(C(=O)c3ncccn3)CC2)CO1 (stereo unspecified) | 4.93%
45 | O=C(NCc1nncn1C1CCCCC1)C1CNCCO1 (stereo unspecified) | -2.08%
46 | Fc1cccc(-n2cc(CN3CCCCC3CCn3ccnc3)cn2)c1 (stereo unspecified) | -8.55%

Row | SMILES | cytotoxicity at 10 µM
47 | c1cncc(CNc2ncnc3c2CCN(Cc2ccsc2)CC3)c1 | 7.91%
48 | Cc1cc(C(=O)N2C[C@H](CO)C[C@H](CN3CCOCC3)C2)nc(C)n1 | 9.91%
49 | CNc1nc(N2C[C@H](NC(=O)CCOC)[C@@H](C3CC3)C2)nc2c1CCC2 | 9.62%
50 | Cc1nnc(SCCCNC(=O)c2ccc3c(c2)OCO3)s1 | 8.8%
51 | CCOc1cc(CNCc2ncc[nH]2)c(Cl)cc1OC(C)C | 5.45%
52 | COc1coc(CN2CCCC3(CCC(=O)N(CC4CC4)C3)C2)cc1=O (stereo unspecified) | -34.4%
53 | Cc1ncccc1OC1(C(=O)NCCc2ccccn2)CCNCC1 | 1.83%
54 | O=C(c1ccc(F)c(F)c1)N1CCC(Cn2cc(CO)nn2)CC1 | 5.95%
55 | CCc1cc(NCCNc2ccncc2C)n2nc(C)c(C)c2n1 | 3.29%
56 | CC(C(=O)O)N1CCc2onc(-c3ccc4c(c3)OCO4)c2C1 (stereo unspecified) | -6.46%
57 | COc1ccc(CN2CCSCC2)c(OC)c1 | 7.94%
58 | OCCCc1nncn1-c1cccc(C(F)(F)F)c1 | 6.74%
59 | Cc1cc(CC(C)NC2CCN(CC(C)C)CC2)[nH]n1 (stereo unspecified) | -8.32%
60 | CCCN1CCCn2nc(CNC(=O)C3CCOC3)cc2C1 (stereo unspecified) | 0.237%
61 | CCc1nccn1CCC(=O)N1CC[C@@H](c2ccc(F)cc2)[C@H](O)C1 | -7.79%
62 | O=C(CC1CCCC1)N1CCC2(CC1)[C@H](O)C[C@@H]2O | 2.3%
63 | CCc1nc2c(c(NCc3nc(-c4cccnc4)no3)n1)CCNCC2 | 5.85%
64 | CN(C)c1ccccc1C(=O)N1CCCC(c2cccc(C(=O)O)c2)C1 (stereo unspecified) | -6.11%
65 | CC(C)OCCCNC(=O)C1CCC(=O)N(C2CCCC2)C1 (stereo unspecified) | -5.92%
66 | Cc1ncc(C(=O)N2C[C@H](CO)C[C@H](CN3CCOCC3)C2)c(=O)[nH]1 | -10.4%
67 | CCN(CC)C(=O)[C@@H]1C[C@@H](N)CN1c1nc(N2CCCC2)nc(C)c1C | -6.9%
68 | CC(Cc1ccccn1)N(C)C(=O)c1ncc[nH]1 (stereo unspecified) | 3.04%
69 | c1coc(-c2nc(CNC3CCC4(CCNCC4)CC3)no2)c1 | -15.8%

Row | SMILES | cytotoxicity at 10 µM
70 | CC(O)CN1CC2(CCC1=O)CCN(Cc1cc(F)ccc1Cl)CC2 (stereo unspecified) | 6.89%
71 | COc1ccc(Cl)cc1S(=O)(=O)N(C)CC(=O)Nc1cccnc1 | 0.192%
72 | COc1ccc(Cl)cc1S(=O)(=O)N(C)CC(=O)Nc1ccccc1 | -2.76%
73 | Cc1nc(CCN(C)C(=O)CN2CCCCCC2)no1 | 5.33%
74 | COc1cccc(-n2cc(CN(C)C(=O)c3cnc(O)cn3)cn2)c1 | -14.7%
75 | Cc1cccc(-c2nc(C)nn2CC(=O)NC(C)C2CC2)c1 (stereo unspecified) | -0.502%
76 | CCc1nccn1C1CCCN(C(=O)c2ccc(-n3ccnc3)cc2)C1 (stereo unspecified) | -10.8%
77 | CC1CCCN(Cc2ccc(OCc3nccn3C)cc2)C1 (stereo unspecified) | -11.8%
78 | Cc1cccc(CNC(=O)CCc2c(C)nc3cc(O)nn3c2C)n1 | -4.03%
79 | Cc1cc(CN2CCC(N(C)Cc3noc(C4CC4)n3)C2)no1 (stereo unspecified) | 5.35%
80 | Cc1csc(CNC(=O)N2CCN(Cc3ccco3)CC2)n1 | 0.702%
81 | Cc1nccc(-c2cccc(NCC(=O)N3CCOCC3)c2)n1 | -0.269%
82 | CN(Cc1cccc(O)c1)C(=O)Nc1cccnc1N1CCCC1 | -0.565%
83 | O=C1COc2cc(C(=O)NS(=O)(=O)c3ccc(F)cc3F)ccc2N1 | -6.21%
84 | COc1ncccc1C(=O)NC1CCOc2ccccc21 (stereo unspecified) | -6.25%
85 | Cc1ccc(CNCC2CNc3cc(C)nn3C2)cn1 (stereo unspecified) | -7.07%
86 | Cc1ccc(NC2CCN(C(=O)CCOCC(F)(F)F)CC2)nn1 | -2.78%
87 | CN1CCCN(C(=O)NCCOc2ccc3c(c2)OCO3)CC1 | -17.5%
88 | CC(=O)N1CCN(CC(C)(O)c2cccc(C(F)(F)F)c2)CC1 (stereo unspecified) | -14.6%
89 | COc1ccccc1CC(=O)NS(C)(=O)=O | -7.31%
90 | O=C(O)c1cc(NS(=O)(=O)c2cccc(Cl)c2F)ccc1Cl | -4.92%
91 | CCn1nc2c(cc1=O)CN(Cc1nc(CCOC)no1)CC2 | -9.24%
92 | COc1cc(CNCc2c(C(C)C)nn(C)c2N(C)C)ccn1 | 0.504%

Row | SMILES | cytotoxicity at 10 µM
93 | Cn1nc2c(cc1=O)CN(Cc1nnc(C3CC3)o1)CC2 | 4.28%
94 | CCc1ccc(NC(=O)N2Cc3c(CN(C)C)nn(C)c3C2)cc1 | 5.62%
95 | Cn1cc(C2CC(=O)NC23CCN(C(=O)c2cccnc2)CC3)cn1 (stereo unspecified) | -79.7%
96 | FC1(F)CCNCC12CCN(c1cccnc1)C2 (stereo unspecified) | 5.8%
97 | COc1cc2cc(C)c(SCCN3CCCC3)nc2cc1OC | -7.48%
98 | CCOCC1CN(C(=O)Cc2ccsc2)Cc2ccnn2C1 (stereo unspecified) | -71.4%
99 | O=C(CC1CC1)N[C@@H]1CN(Cc2ccncc2)C[C@@H]2CCCO[C@@H]21 | -7.96%
100 | O=C(CC1CC1)NCc1cn2c(n1)CN(Cc1cccnc1)CC2 | -78%
101 | Cc1ncsc1CN1C[C@@H]2COC[C@]2(C(=O)NCc2ccccn2)C1 | -108%
102 | Cn1nccc1-c1ccc2nc(C3CCN(CCO)CC3)nn2c1 | -14.1%
103 | COCC(=O)NC1CC2(CCN(CCO)CC2)c2ccccc21 (stereo unspecified) | -109%
104 | Cc1ccc(CN2CC[C@H]3C(=O)N(Cc4cccnc4)CCO[C@H]3C2)o1 | -88.7%
105 | O=C1NC2(CCNCC2)CC1c1ccncc1 (stereo unspecified) | -60.7%
106 | CN(C)[C@@H]1CCN(C(=O)c2ccco2)[C@H]1Cc1cnn(C)c1 | -81.9%
107 | CCCS(=O)(=O)N1CCc2c(COCC)cncc2C1 | 8.76%
108 | O=C([C@H]1CCCO1)N1CC[C@H](O)[C@@H]1Cc1ccncc1 | 6.38%
109 | c1ccc(CN2C[C@H]3CCC[C@@]3(COCC3CCOCC3)C2)nc1 | 1.49%
110 | O=C(NC1CC1)C1[C@H]2CN(Cc3ccc(-c4cc[nH]n4)s3)C[C@@H]12 (stereo partly specified) | 6.27%
111 | O=c1c2c[nH]c(N3CCOCC3)nc-2cn1Cc1cccc(F)c1 | -2.72%

Source: ChEMBL document CHEMBL4513216, “Probing the Open Global Health Chemical Diversity Library for Multistage-Active Starting Points for Next-Generation Antimalarials” (ACS Infect Dis, 2020)
